In brackets after ≈: the same amount, converted by molar mass. Activity calls are given as the source filed them. The calls are words filed in the database; no cut-off is given here.
How the values were obtained:
Bartonella vinsonii = assay: Antibacterial activity against Bartonella vinsonii ATCC VR152 at 20 ug per disc after 7 days by Kirby-Bauer disc diffusion assay; type: functional; conditions: ATCC VR152, 168 h, read-out: DIZ
Procedure, shortened: (§1)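 Each paper disk was loaded with 20 µl of a 1 mg/ml solution, dried for 20 min and stored desiccated at 4 °C. Growth from 4-day plates was suspended in heart infusion broth to McFarland 2.0 and swabbed onto chocolate agar (heart infusion agar base with 5% bovine hemoglobin). Plates were incubated 1 week at 37 °C in 5% CO2. Zone diameter was read to the nearest mm, in triplicate and averaged.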

[1] = Antibacterial activity against Bartonella henselae ATCC 49882 after 7 days by agar dilution method; type: functional, Bartonella henselae str. Houston-1; conditions: ATCC 49882, 168 h
Procedure, shortened: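 Agar dilution on chocolate agar containing compound at 10.0, 1.0 and 0.1 µg/ml, with 2-fold steps at and below 1.0 µg/ml for compounds active there. Controls were DMSO-only and drug-free plates. 25 µl of a McFarland 2.0 suspension in heart infusion broth was spotted and incubated 7 days at 37 °C in 5% CO2. Growth was scored +/− on duplicate plates; triplicate results were averaged.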

Enterococcus faecalis = assay: Antibacterial activity against Enterococcus faecalis DS16 at 50 ug per disc by Kirby-Bauer disc diffusion assay; type: functional; conditions: read-out: DIZ
Procedure, shortened: (§2)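 Disks carried 50 µg of compound. Zone diameter was measured to the nearest mm and averaged over three independent experiments. A value of 6 mm, the disk diameter, was recorded where no inhibition was seen.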

Staphylococcus aureus [2] = assay: Antibacterial activity against methicillin-resistant Staphylococcus aureus isolate CBD 635 at 50 ug per disc by Kirby-Bauer disc diffusion assay; type: functional; conditions: read-out: DIZ
Procedure, shortened: (§3)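 Kirby-Bauer disk diffusion with 50 µg compound per 6 mm paper disk. Organisms were grown and plated by an earlier method. The zone-of-inhibition diameter was recorded to the nearest mm and averaged over three independent experiments. No zone was reported as 6 mm, the disk diameter.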

Bartonella quintana = assay: Antibacterial activity against Bartonella quintana ATCC VR358 at 20 ug per disc after 7 days by Kirby-Bauer disc diffusion assay; type: functional; conditions: ATCC VR358, 168 h, read-out: DIZ; procedure, shortened: as §1
Staphylococcus aureus [3] = assay: Antibacterial activity against methicillin-resistant Staphylococcus aureus isolate CBD 635; type: functional
Procedure, shortened: (§4)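 MIC against S. aureus strains was run by an earlier published procedure, tested in triplicate. Values were averaged and expressed as µg/ml of compound.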

[4] = Antibacterial activity against Bartonella henselae Houston-1 infected in human HMEC1 cells assessed as intracellular bacterial load at 0.1 ug/mL incubated for 96 hrs followed by compound washout measured after 7 days relative to control; type: functional, Bartonella henselae str. Houston-1
Procedure, shortened: (§5)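 HMEC-1 cells grown in MCDB131 with 10% FBS, EGF and hydrocortisone were infected with B. henselae Houston-1 at MOI 100 for 4 h. Extracellular bacteria were killed with gentamicin (200 µg/ml, 1 h), then compound was added at 0.1 or 1.0 µg/ml for 96 h. After washing, cells were lysed with 0.1% saponin and lysates plated on chocolate agar for 7 days. CFU are given as a percentage of the media-only control.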

[5] = Antibacterial activity against Bartonella henselae Houston-1 infected in human HMEC1 cells assessed as intracellular bacterial load at 1 ug/mL incubated for 96 hrs followed by compound washout measured after 7 days relative to control; type: functional, Bartonella henselae str. Houston-1; procedure, shortened: as §5
[6] = Antibacterial activity against Bartonella henselae ATCC 49882 at 20 ug per disc after 7 days by Kirby-Bauer disc diffusion assay; type: functional, Bartonella henselae str. Houston-1; conditions: ATCC 49882, 168 h, read-out: DIZ; procedure, shortened: as §1
Staphylococcus aureus [7] = assay: Antibacterial activity against methicillin-resistant Staphylococcus aureus ATCC 43300; type: functional; procedure, shortened: as §4
Bacillus anthracis = assay: Antibacterial activity against Bacillus anthracis sterne at 50 ug per disc by Kirby-Bauer disc diffusion assay; type: functional; conditions: read-out: DIZ; procedure, shortened: as §3
Escherichia coli [8] = assay: Antibacterial activity against Escherichia coli DH5alpha at 50 ug per disc by Kirby-Bauer disc diffusion assay; type: functional; conditions: DH5[alpha], read-out: DIZ; procedure, shortened: as §2
Staphylococcus aureus [9] = assay: Antibacterial activity against methicillin-susceptible Staphylococcus aureus SH1000; type: functional
Procedure, shortened: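 MIC in µg/ml, tested in triplicate and averaged, with ciprofloxacin as positive control.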

Bartonella elizabethae = assay: Antibacterial activity against Bartonella elizabethae F9251 at 20 ug per disc after 7 days by Kirby-Bauer disc diffusion assay; type: functional; conditions: F9251, 168 h, read-out: DIZ; procedure, shortened: as §1
Staphylococcus aureus [10] = assay: Antibacterial activity against methicillin-susceptible Staphylococcus aureus SH1000 at 1.5 fold MIC by serial dilution method; type: functional
Procedure, shortened: (§6)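 Tryptic soy agar contained compound at 1x, 1.5x, 2.0x or 2.5x the measured MSSA MIC. Cells from 1 ml of an overnight MSSA broth culture were pelleted, resuspended in 100 µl TSB and spread with glass beads. Inoculum cfu was counted by serial dilution onto drug-free agar. Total colonies from at least 3 replicates are reported; frequency is colonies divided by total inoculum.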

Staphylococcus aureus [11] = assay: Antibacterial activity against methicillin-susceptible Staphylococcus aureus SH1000 at 2.5 fold MIC by serial dilution method; type: functional; procedure, shortened: as §6
Staphylococcus aureus [12] = assay: Antibacterial activity against methicillin-susceptible Staphylococcus aureus SH1000 at MIC by serial dilution method; type: functional; procedure, shortened: as §6
Escherichia coli [13] = assay: Inhibition of Escherichia coli DNA gyrase-mediated formation of supercoiled form of pUC19 at 1 to 100 ug/mL by gel electrophoresis
Procedure, shortened: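 Relaxed circular pUC19 was incubated with purified E. coli DNA gyrase and compound for 1 h at 37 °C. Relaxed and supercoiled DNA were resolved and quantified by gel electrophoresis.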

Staphylococcus aureus [14] = assay: Antibacterial activity against methicillin-susceptible Staphylococcus aureus SH1000 at 2 fold MIC by serial dilution method; type: functional; procedure, shortened: as §6

SMILES | zone of inhibition at 20 µg/disc (Bartonella vinsonii) | MIC [1] | zone of inhibition at 50 µg/disc (Enterococcus faecalis) | zone of inhibition at 50 µg/disc (Staphylococcus aureus [2]) | zone of inhibition at 20 µg/disc (Bartonella quintana) | MIC (Staphylococcus aureus [3]) | Activity [4] | Activity [5] | zone of inhibition at 20 µg/disc [6] | MIC (Staphylococcus aureus [7]) | zone of inhibition at 50 µg/disc (Bacillus anthracis) | zone of inhibition at 50 µg/disc (Escherichia coli [8]) | MIC (Staphylococcus aureus [9]) | zone of inhibition at 20 µg/disc (Bartonella elizabethae) | CFU/ml (Staphylococcus aureus [10]) | CFU/ml (Staphylococcus aureus [11]) | CFU/ml (Staphylococcus aureus [14]) | Activity (Staphylococcus aureus [12]) | also measured
CC(C)CC(=O)N1CCN(c2cc3c(cc2F)c(=O)c(C(=O)O)cn3C2CC2)CC1 | 40 mm | 0.2 mg/L (≈ 0.481 µM) | 32 mm | 28 mm | 36 mm | > 100 mg/L | 32% | <=10% | 62 mm | > 100 mg/L | 70 mm | 36 mm | > 100 mg/L | 37 mm | – | – | – | – | –
CC(=O)N1CCN(c2cc3c(cc2F)c(=O)c(C(=O)O)cn3C2CC2)CC1 | – | – | 48 mm | 24 mm | 6 mm | > 100 mg/L | 54% | <=10% | 52 mm | 10 mg/L (≈ 26.8 µM) | 89 mm | 60 mm | 10 mg/L (≈ 26.8 µM) | 58 mm | 41 | 0 | 101 | – | CFU/ml (Staphylococcus aureus [12]): 90; gyrase inhibition (active/inactive) (Escherichia coli [13]): Active
CCC(C)(C)C(=O)N1CCN(c2cc3c(cc2F)c(=O)c(C(=O)O)cn3C2CC2)CC1 | 33 mm | 0.5 mg/L (≈ 1.16 µM) | 45 mm | 31 mm | 27 mm | > 100 mg/L | 54% | <=10% | 41 mm | 1 mg/L (≈ 2.33 µM) | 57 mm | 38 mm | 5 mg/L (≈ 11.6 µM) | 32 mm | – | – | – | – | –
CCCC(C)C(=O)N1CCN(c2cc3c(cc2F)c(=O)c(C(=O)O)cn3C2CC2)CC1 (configuration not stated) | 30 mm | 0.8 mg/L (≈ 1.86 µM) | 33 mm | 33 mm | 24 mm | > 100 mg/L | – | – | 37 mm | 1 mg/L (≈ 2.33 µM) | 67 mm | 33 mm | 10 mg/L (≈ 23.3 µM) | 32 mm | 7 | 0 | 4 | inactive | –
CCCCCCCCCC(=O)N1CCN(c2cc3c(cc2F)c(=O)c(C(=O)O)cn3C2CC2)CC1 | 9 mm | 5 mg/L (≈ 10.3 µM) | 6 mm | 34 mm | 11 mm | > 100 mg/L | – | – | 10 mm | 10 mg/L (≈ 20.6 µM) | 6 mm | 6 mm | 10 mg/L (≈ 20.6 µM) | 9 mm | – | – | – | inactive | Activity (Staphylococcus aureus [10]): inactive; Activity (Staphylococcus aureus [11]): inactive; Activity (Staphylococcus aureus [14]): inactive

Source: ChEMBL document CHEMBL2150951, “Studies on the antimicrobial properties of N-acylated ciprofloxacins” (2012)
